Here are results for one molecule from ChEMBL document CHEMBL3526053, “Species-dependent uptake of glycylsarcosine but not oseltamivir in Pichia pastoris expressing the rat, mouse, and human intestinal peptide transporter PEPT1” (Drug Metab Dispos, 2012).

Common to all, as to format: ADME
The target of series [1] is T1, Solute carrier family 15 member 1 (Homo sapiens, UniProt P46059).
T1 sequence (P46059 whole entry): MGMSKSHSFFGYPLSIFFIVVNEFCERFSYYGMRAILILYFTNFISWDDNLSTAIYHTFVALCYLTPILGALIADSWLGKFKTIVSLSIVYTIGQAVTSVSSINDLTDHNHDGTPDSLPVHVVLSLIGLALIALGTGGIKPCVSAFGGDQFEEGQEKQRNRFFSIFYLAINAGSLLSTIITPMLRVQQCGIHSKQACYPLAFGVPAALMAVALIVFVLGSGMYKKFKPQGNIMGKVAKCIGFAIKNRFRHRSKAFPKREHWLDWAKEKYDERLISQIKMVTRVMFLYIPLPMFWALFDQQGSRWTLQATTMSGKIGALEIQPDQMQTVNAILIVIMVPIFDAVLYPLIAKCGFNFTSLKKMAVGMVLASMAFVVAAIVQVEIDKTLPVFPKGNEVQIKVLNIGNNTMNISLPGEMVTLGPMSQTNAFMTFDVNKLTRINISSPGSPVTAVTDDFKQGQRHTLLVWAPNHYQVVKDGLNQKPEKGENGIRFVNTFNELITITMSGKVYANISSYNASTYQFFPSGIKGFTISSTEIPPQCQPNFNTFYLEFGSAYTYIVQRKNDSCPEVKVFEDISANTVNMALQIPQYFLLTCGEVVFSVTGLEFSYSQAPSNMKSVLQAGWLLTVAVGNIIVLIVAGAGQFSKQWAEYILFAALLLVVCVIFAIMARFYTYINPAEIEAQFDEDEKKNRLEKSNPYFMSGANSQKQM
The series is described as follows: Drug uptake in Pichia pastoris GS115 expressing human recombinant PEPT1 at 5 uM after 30s by dual-channel liquid scintillation counting analysis in presence of acyclovir relative to control. Conditions: 0.5 min. The procedure, abridged: (§1)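 [3H]GlySar 5.0 µM final, 30-s uptake at 24°C in 100 mM potassium phosphate pH 6.5, with or without a potential inhibitor at 10 mM. Cells are methanol-induced transformants. Values are vector-subtracted and expressed as percent of buffer control. Mean ± SE (n=3). ANOVA with Dunnett's test.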

The target of series [2] is T2, PEPT1 (Homo sapiens, UniProt P46059).
T2 sequence (P46059 whole entry): T1 sequence (P46059 whole entry)
Put plainly: Drug uptake in Pichia pastoris GS115 expressing human recombinant PEPT1 at 5 uM after 30 mins by dual-channel liquid scintillation counting analysis relative to vector control. Conditions: read-out: FC. The procedure, abridged:
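5.0 µM radiolabelled substrate ([3H]GlySar or [14C]oseltamivir) is incubated 30 min at 24°C with induced transformants in 100 mM potassium phosphate pH 6.5. Cell-associated radioactivity is counted by scintillation after standing 24 h and normalised to OD600. Results are compared with pPIC3.5K vector-alone cells. Mean ± SE (n=6).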

Series [3] deals with T3, PEPT1 (Rattus norvegicus, UniProt P51574).
T3 sequence (P51574 whole entry): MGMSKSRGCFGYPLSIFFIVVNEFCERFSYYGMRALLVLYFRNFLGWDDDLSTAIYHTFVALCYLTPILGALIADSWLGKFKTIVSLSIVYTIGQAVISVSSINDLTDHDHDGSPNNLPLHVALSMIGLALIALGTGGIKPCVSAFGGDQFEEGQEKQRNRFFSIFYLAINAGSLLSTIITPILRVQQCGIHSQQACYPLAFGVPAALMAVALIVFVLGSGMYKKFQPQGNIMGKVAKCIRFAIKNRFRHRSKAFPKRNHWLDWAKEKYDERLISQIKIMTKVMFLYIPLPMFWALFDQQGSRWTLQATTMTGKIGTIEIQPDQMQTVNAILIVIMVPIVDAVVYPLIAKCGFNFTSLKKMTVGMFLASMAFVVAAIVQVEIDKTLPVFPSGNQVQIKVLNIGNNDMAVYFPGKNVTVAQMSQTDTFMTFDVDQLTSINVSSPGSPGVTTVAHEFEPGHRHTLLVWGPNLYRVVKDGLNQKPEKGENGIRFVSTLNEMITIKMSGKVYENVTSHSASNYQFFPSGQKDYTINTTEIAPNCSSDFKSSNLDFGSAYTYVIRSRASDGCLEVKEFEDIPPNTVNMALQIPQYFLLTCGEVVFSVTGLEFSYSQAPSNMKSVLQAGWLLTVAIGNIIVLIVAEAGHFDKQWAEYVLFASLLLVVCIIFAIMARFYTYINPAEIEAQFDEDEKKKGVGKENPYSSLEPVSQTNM
The series is described as follows: Drug uptake in Pichia pastoris GS115 expressing rat recombinant PEPT1 at 5 uM after 30s by dual-channel liquid scintillation counting analysis relative to vector control. To be noted: read-out: FC. The procedure, abridged:
(§2)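 Rat PEPT1 and vector-only (pPIC3.5K) GS115 yeast, methanol-induced 20-24 hr. Cells were washed and concentrated tenfold in 100 mM phosphate buffer pH 6.5. [3H]GlySar or [14C]oseltamivir final 5.0 µM, 24°C, 30 sec and 5 min. Nonspecific binding was measured at 0°C and zero time. Uptake is given as pmol/OD600 by scintillation counting. Mean ± SE, n=6.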

The target in series [4] is T4, Solute carrier family 15 member 1 (Mus musculus, UniProt Q9JIP7).
T4 sequence (Q9JIP7 whole entry): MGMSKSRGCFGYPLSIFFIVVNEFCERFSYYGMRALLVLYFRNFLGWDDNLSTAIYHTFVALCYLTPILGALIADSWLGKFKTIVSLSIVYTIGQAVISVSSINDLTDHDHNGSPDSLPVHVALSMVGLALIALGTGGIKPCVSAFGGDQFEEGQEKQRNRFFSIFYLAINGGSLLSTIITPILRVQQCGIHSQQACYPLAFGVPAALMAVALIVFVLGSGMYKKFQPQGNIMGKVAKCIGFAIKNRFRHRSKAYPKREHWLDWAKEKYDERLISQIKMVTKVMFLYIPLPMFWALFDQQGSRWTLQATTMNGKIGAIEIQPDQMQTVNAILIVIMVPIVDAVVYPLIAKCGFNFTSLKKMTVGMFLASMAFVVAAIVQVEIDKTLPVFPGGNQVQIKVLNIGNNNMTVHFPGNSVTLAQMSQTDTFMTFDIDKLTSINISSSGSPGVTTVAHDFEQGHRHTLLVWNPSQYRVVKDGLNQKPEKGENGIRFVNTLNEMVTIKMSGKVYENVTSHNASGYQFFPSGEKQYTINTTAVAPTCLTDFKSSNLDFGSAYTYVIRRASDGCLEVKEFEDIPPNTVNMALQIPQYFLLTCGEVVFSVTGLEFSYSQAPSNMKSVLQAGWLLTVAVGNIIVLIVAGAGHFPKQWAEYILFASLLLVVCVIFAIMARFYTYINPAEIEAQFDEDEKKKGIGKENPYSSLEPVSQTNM
Put plainly: Drug uptake in Pichia pastoris GS115 expressing mouse recombinant PEPT1 at 5 uM after 30s by dual-channel liquid scintillation counting analysis in presence of SITS relative to control. To be noted: 0.5 min. An outline of the steps: as §1

The target in series [5] is T5, Solute carrier family 15 member 1 (Rattus norvegicus, UniProt P51574).
T5 sequence (P51574 whole entry): T3 sequence (P51574 whole entry)
Put plainly: Drug uptake in Pichia pastoris GS115 expressing rat recombinant PEPT1 at 5 uM after 30s by dual-channel liquid scintillation counting analysis relative to control. To be noted: 0.5 min. An outline of the steps: as §2

The target of series [6] is T4, Solute carrier family 15 member 1. Put plainly: Drug uptake in Pichia pastoris GS115 expressing mouse recombinant PEPT1 at 5 uM after 30s by dual-channel liquid scintillation counting analysis relative to control. Conditions: in vivo, 0.5 min. An outline of the steps:
as §1

In the case of `[3H]C(C(=O)O)N(C)C(=O)CN` (stereo unspecified), the Drug uptake in series [1] was found to be 114%; in series [4], 86.1%; in series [5], 100%; in series [6], 100%. For the same molecule, on PEPT1 [2], the uptake ratio at 0.5 h, 5 µM was 30. In addition, the uptake ratio at 0.5 min, 5 µM at PEPT1 [3] amounted to 136.
